Laboratory results taken from ChEMBL document CHEMBL5303300, “EUbOPEN Chemogenomics Library - Multiplex” (2023).
“And” between values parts separate entries of the source, which are not always exact repeats. Equal entries are not always repeated.

Test system: Fibroblast
Test: Multiplex assay against human fibroblast
Format: toxicity, cell-based
Details: number of replicates 2
Method in brief: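 With compound added, live cells were imaged on a CQ1 microscope at 37°C and 5% CO2; staining with Hoechst33342, BioTracker Green Microtubule Cytoskeleton Dye, MitoTracker Red and Annexin V Alexa Fluor 680 had been done at seeding. The CellPathfinder machine-learning gating scheme split cells into Hoechst high-intensity objects or normal cells, normal cells into healthy, pyknosed or fragmented nuclei, and pyknosed cells into mitotic or apoptotic. The tubulin, mitochondrial-mass and membrane-permeability phenotypes are per cents of healthy-nucleus cells.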

[1] = 12 h, 1 µM, compound concentration 1 uM
[2] = 12 h, 10 µM, compound concentration 10 uM
[3] = 24 h, 1 µM, compound concentration 1 uM
[4] = 24 h, 10 µM, compound concentration 10 uM
[5] = 48 h, 1 µM, compound concentration 1 uM
[6] = 48 h, 10 µM, compound concentration 10 uM

COc1ccc2cc(S(=O)(=O)N[C@H](CC(=O)N[C@H](Cc3ccc(CN4[C@H](C)CCC[C@@H]4C)cc3)C(=O)N(C)C(C)C)c3ccc4c(c3)OCO4)ccc2c1.Cl
Population Apoptotic (%) [1]: 31% and 54%
Population Fragmented Nuclei (%) [1]: 17% and 21%
Population Healthy Nuclei (%) [1]: 61% and 62%
Population Hoechst High Intensity Objects (%) [1]: 0%
Population Membrane Permeable-Phenotype (%) [1]: 6% and 11%
Population Mitochondria Different-Phenotype (%) [1]: 2% and 1%
Population Mitotic Cells (%) [1]: 68% and 45%
Population Normal (%) [1]: 100%
Population Pyknosed Nuclei (%) [1]: 20% and 16%
Population Tubulin-Different-Phenotype (%) [1]: 66% and 52%
Total Cell Count [1]: 155 and 275
Population Apoptotic (%) [2]: 57% and 44%
Population Fragmented Nuclei (%) [2]: 26% and 14%
Population Healthy Nuclei (%) [2]: 52% and 66%
Population Hoechst High Intensity Objects (%) [2]: 0%
Population Membrane Permeable-Phenotype (%) [2]: 20% and 17%
Population Mitochondria Different-Phenotype (%) [2]: 21% and 16%
Population Mitotic Cells (%) [2]: 42% and 55%
Population Normal (%) [2]: 99%
Population Pyknosed Nuclei (%) [2]: 20% and 19%
Population Tubulin-Different-Phenotype (%) [2]: 97% and 84%
Total Cell Count [2]: 160 and 258
Population Apoptotic (%) [3]: 43% and 66%
Population Fragmented Nuclei (%) [3]: 25% and 28%
Population Healthy Nuclei (%) [3]: 61% and 59%
Population Hoechst High Intensity Objects (%) [3]: 0%
Population Membrane Permeable-Phenotype (%) [3]: 0% and 5%
Population Mitochondria Different-Phenotype (%) [3]: 12% and 10%
Population Mitotic Cells (%) [3]: 56% and 33%
Population Normal (%) [3]: 100%
Population Pyknosed Nuclei (%) [3]: 13% and 12%
Population Tubulin-Different-Phenotype (%) [3]: 64% and 56%
Total Cell Count [3]: 171 and 286
Population Apoptotic (%) [4]: 80%
Population Fragmented Nuclei (%) [4]: 20% and 16%
Population Healthy Nuclei (%) [4]: 56% and 57%
Population Hoechst High Intensity Objects (%) [4]: 1% and 0%
Population Membrane Permeable-Phenotype (%) [4]: 14% and 7%
Population Mitochondria Different-Phenotype (%) [4]: 42% and 56%
Population Mitotic Cells (%) [4]: 19% and 20%
Population Normal (%) [4]: 98% and 99%
Population Pyknosed Nuclei (%) [4]: 23% and 25%
Population Tubulin-Different-Phenotype (%) [4]: 93% and 92%
Total Cell Count [4]: 159 and 220
Population Apoptotic (%) [5]: 77% and 72%
Population Fragmented Nuclei (%) [5]: 36% and 29%
Population Healthy Nuclei (%) [5]: 53% and 64%
Population Hoechst High Intensity Objects (%) [5]: 0%
Population Membrane Permeable-Phenotype (%) [5]: 2% and 3%
Population Mitochondria Different-Phenotype (%) [5]: 9% and 7%
Population Mitotic Cells (%) [5]: 22% and 27%
Population Normal (%) [5]: 99% and 100%
Population Pyknosed Nuclei (%) [5]: 9% and 5%
Population Tubulin-Different-Phenotype (%) [5]: 28% and 50%
Total Cell Count [5]: 326 and 194
Population Apoptotic (%) [6]: 88% and 86%
Population Fragmented Nuclei (%) [6]: 24% and 18%
Population Healthy Nuclei (%) [6]: 62% and 65%
Population Hoechst High Intensity Objects (%) [6]: 5% and 9%
Population Membrane Permeable-Phenotype (%) [6]: 8% and 10%
Population Mitochondria Different-Phenotype (%) [6]: 46% and 55%
Population Mitotic Cells (%) [6]: 11% and 13%
Population Normal (%) [6]: 94% and 90%
Population Pyknosed Nuclei (%) [6]: 12% and 15%
Population Tubulin-Different-Phenotype (%) [6]: 87% and 83%
Total Cell Count [6]: 138 and 202
